The target in assay [1] is T1, Integrin alpha-IIb/beta-3 (Homo sapiens, UniProt P08514+P05106). The experiment in a line: Inhibition of platelet aggregation in human gel-purified platelets containing fibrinogen (GPP+Fg). Summed up: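 Platelets are gel-filtered from human PRP on sepharose (2×10⁸ platelets/mL). They are assayed with 1 mM CaCl₂ and 1 mg/mL fibrinogen across a range of test-agent concentrations, and IC₅₀ is calculated from the inhibition curve.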

Assay [2] can be described thus: Inhibition of platelet aggregation in human platelet rich plasma (PRP).
Assay [3] deals with T1, Integrin alpha-IIb/beta-3. Put plainly: Inhibition of platelet aggregation in human platelet rich plasma (PRP). In short, it runs like this: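 Human PRP is obtained by centrifuging blood at 150g for 10 min; platelet-poor plasma serves as the 100% transmittance blank. PRP at 2×10⁸ platelets/mL is preincubated with test agent at several concentrations for 8 min. It is then stimulated with ADP (10 μM final), and aggregation is followed as light transmittance over time to derive IC₅₀.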

Some results are limits rather than exact numbers.

One may read the IC50 as the concentration that inhibits the measured activity by half. Lower therefore signals higher potency.

T1 sequence (P05106 27-788 limits assumed): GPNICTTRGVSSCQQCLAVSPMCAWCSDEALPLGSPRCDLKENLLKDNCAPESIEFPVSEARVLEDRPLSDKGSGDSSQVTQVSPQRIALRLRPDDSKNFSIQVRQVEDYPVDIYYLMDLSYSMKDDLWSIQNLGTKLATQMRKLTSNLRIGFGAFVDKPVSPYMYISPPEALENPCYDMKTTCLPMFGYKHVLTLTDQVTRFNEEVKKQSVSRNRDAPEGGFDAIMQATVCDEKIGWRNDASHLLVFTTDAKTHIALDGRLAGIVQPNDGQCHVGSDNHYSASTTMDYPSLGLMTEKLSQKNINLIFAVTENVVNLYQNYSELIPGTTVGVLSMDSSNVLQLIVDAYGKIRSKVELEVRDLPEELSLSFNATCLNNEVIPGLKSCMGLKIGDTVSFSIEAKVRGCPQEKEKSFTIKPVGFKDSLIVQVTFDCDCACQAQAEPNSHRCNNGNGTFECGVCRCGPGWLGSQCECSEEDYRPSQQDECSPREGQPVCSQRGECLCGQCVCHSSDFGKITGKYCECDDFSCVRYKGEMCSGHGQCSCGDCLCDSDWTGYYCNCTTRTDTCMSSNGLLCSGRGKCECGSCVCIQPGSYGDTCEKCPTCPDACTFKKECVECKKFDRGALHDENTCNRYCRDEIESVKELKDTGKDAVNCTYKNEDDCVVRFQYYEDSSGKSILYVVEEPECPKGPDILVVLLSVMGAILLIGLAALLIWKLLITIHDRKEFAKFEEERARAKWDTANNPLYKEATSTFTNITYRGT
T1 sequence (P08514 32-887 limits assumed): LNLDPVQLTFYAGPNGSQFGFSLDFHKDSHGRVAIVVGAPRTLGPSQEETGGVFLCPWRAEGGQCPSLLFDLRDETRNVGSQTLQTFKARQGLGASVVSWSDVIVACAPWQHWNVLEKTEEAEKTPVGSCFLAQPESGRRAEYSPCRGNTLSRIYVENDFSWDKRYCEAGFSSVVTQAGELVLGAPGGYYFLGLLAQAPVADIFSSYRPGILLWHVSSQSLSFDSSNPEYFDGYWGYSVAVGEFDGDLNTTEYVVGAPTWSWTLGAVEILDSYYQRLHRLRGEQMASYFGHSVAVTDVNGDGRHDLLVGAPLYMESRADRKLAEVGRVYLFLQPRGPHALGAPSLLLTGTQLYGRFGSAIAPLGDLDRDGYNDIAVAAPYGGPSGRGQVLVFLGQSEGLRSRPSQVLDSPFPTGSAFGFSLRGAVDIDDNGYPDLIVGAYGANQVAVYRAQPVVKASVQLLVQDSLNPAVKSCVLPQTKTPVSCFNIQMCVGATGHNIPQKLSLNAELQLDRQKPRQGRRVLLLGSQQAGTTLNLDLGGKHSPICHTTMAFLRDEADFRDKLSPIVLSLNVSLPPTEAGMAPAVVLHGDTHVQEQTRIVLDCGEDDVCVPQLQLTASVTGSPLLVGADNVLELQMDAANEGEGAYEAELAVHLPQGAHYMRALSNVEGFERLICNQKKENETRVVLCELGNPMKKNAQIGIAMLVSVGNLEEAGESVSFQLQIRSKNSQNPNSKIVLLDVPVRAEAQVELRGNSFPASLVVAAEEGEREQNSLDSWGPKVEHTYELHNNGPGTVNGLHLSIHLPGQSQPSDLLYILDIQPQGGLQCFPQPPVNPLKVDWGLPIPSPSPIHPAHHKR
T1 sequence (P08514 891-1039 limits assumed): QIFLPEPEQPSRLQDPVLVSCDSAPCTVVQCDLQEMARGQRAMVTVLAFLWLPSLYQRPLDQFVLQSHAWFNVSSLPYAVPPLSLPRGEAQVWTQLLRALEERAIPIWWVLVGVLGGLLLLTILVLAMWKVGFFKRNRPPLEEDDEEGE

In the case of `N=C(N)c1ccc(C2=NO[C@@H](CC(=O)NCCC(=O)O)C2)cc1`, the IC50 in assay [1] was found to be 0.14 µM; in assay [2], 0.24 µM.
In the same order, the values of `Cc1cc(C)c(S(=O)(=O)N[C@H](CNC(=O)C2=NOC(CCCCNc3ncc[nH]3)C2)C(=O)O)c(C)c1` (stereo partly specified) are 28 µM and 68 µM.
In the same order, the values of `O=C(NC[C@H](NS(=O)(=O)c1c(Cl)cccc1Cl)C(=O)O)C1=NOC(CCCCNc2ncc[nH]2)C1` (stereo partly specified) [2-(2,6-Dichloro-benzenesulfonylamino)-3-({5-[4-(1H-imidazol-2-ylamino)-butyl]-4,5-dihydro-isoxazole-3-carbonyl}-amino)-propionic acid] are 0.19 µM and 0.35 µM.
Turning to `Cc1cccc(Cl)c1S(=O)(=O)N[C@@H](CNC(=O)C1=NOC(CCCCNc2ncc[nH]2)C1)C(=O)O` (stereo partly specified) [2-(2-Chloro-6-methyl-benzenesulfonylamino)-3-({5-[4-(1H-imidazol-2-ylamino)-butyl]-4,5-dihydro-isoxazole-3-carbonyl}-amino)-propionic acid], in assay [2], the IC50 stood at 0.39 µM.
On to `O=C(NC[C@H](NS(=O)(=O)c1c(Cl)cc(-c2ccccc2)cc1Cl)C(=O)O)C1=NOC(CCCCNc2ncc[nH]2)C1` (stereo partly specified) [2-(3,5-Dichloro-biphenyl-4-sulfonylamino)-3-({5-[4-(1H-imidazol-2-ylamino)-butyl]-4,5-dihydro-isoxazole-3-carbonyl}-amino)-propionic acid], for which the IC50 in assay [2] is 1.6 µM.
For `Cc1cc(-c2ccccc2)cc(C)c1S(=O)(=O)N[C@@H](CNC(=O)C1=NOC(CCCCNc2ncc[nH]2)C1)C(=O)O` (stereo partly specified) [2-(3,5-Dimethyl-biphenyl-4-sulfonylamino)-3-({5-[4-(1H-imidazol-2-ylamino)-butyl]-4,5-dihydro-isoxazole-3-carbonyl}-amino)-propionic acid], the IC50 was found to be 0.69 µM in assay [1] and 3.1 µM in assay [2].
As for `Cc1cc(-c2ccccc2)cc(C)c1S(=O)(=O)N[C@@H](CNC(=O)C1=NOC(CCCCNc2ccccn2)C1)C(=O)O` (stereo partly specified) [2-(3,5-Dimethyl-biphenyl-4-sulfonylamino)-3-({5-[4-(pyridin-2-ylamino)-butyl]-4,5-dihydro-isoxazole-3-carbonyl}-amino)-propionic acid], in assay [2], the IC50 is greater than 100 µM.
`Cc1noc(C)c1S(=O)(=O)N[C@@H](CNC(=O)C1=NOC(CCCCNc2ncc[nH]2)C1)C(=O)O` (stereo partly specified) [2-(3,5-Dimethyl-isoxazole-4-sulfonylamino)-3-({5-[4-(1H-imidazol-2-ylamino)-butyl]-4,5-dihydro-isoxazole-3-carbonyl}-amino)-propionic acid] registered an IC50 in assay [2] of 1.5 µM.
Turning to `CC(C)c1ccc(S(=O)(=O)N[C@@H](CNC(=O)C2=NOC(CCCCNc3ccccn3)C2)C(=O)O)cc1` (stereo partly specified) [2-(4-Isopropyl-benzenesulfonylamino)-3-({5-[4-(pyridin-2-ylamino)-butyl]-4,5-dihydro-isoxazole-3-carbonyl}-amino)-propionic acid], the IC50 in assay [2] is greater than 100 µM.
Turning to `O=C(NC[C@H](NS(=O)(=O)c1ccc(-c2ccccc2)cc1)C(=O)O)C1=NOC(CCCCNc2ncc[nH]2)C1` (stereo partly specified) [2-(Biphenyl-4-sulfonylamino)-3-({5-[4-(1H-imidazol-2-ylamino)-butyl]-4,5-dihydro-isoxazole-3-carbonyl}-amino)-propionic acid], the IC50 in assay [1] is 5 µM; in assay [2] it was 43 µM.
With `O=C(NC[C@H](NS(=O)(=O)c1cccc2ccccc12)C(=O)O)C1=NOC(CCCCNc2ccccn2)C1` (stereo partly specified) [2-(Naphthalene-1-sulfonylamino)-3-({5-[4-(pyridin-2-ylamino)-butyl]-4,5-dihydro-isoxazole-3-carbonyl}-amino)-propionic acid], in assay [2], the IC50 was greater than 100 µM.
As for `N[C@@H](CNC(=O)C1=NOC(CCCCNc2ncc[nH]2)C1)C(=O)O` (stereo partly specified) [2-Amino-3-({5-[4-(1H-imidazol-2-ylamino)-butyl]-4,5-dihydro-isoxazole-3-carbonyl}-amino)-propionic acid], the IC50 in assay [1] amounted to 47 µM; in assay [2] it was 84 µM.
In the same order, the values of `O=C(NC[C@H](NS(=O)(=O)c1ccccc1)C(=O)O)C1=NOC(CCCCNc2ccccn2)C1` (stereo partly specified) [2-Benzenesulfonylamino-3-({5-[4-(pyridin-2-ylamino)-butyl]-4,5-dihydro-isoxazole-3-carbonyl}-amino)-propionic acid] are 18 µM and 30 µM.
Take `O=C(N[C@@H](CNC(=O)C1=NOC(CCCCNc2ccccn2)C1)C(=O)O)OCc1ccccc1` (stereo partly specified) [2-Benzyloxycarbonylamino-3-({5-[4-(pyridin-2-ylamino)-butyl]-4,5-dihydro-isoxazole-3-carbonyl}-amino)-propionic acid]: the IC50 in assay [3] is greater than 100 µM; in assay [1], 85 µM.
The molecule `Cc1cc(C)c(S(=O)(=O)N[C@@H](CNC(=O)C2=NOC(CCCCNS(N)(=O)=O)C2)C(=O)O)c(C)c1` (stereo partly specified) [2-[2,4,6-trimethylphenylsulfonylamino]-3-[5-(4-aminosulfonylamino)butyl)isoxazolin-3-ylcarbonyl]amino-propionic acid] displayed an IC50 in assay [1] greater than 100 µM.
Same read-out and setting: the same measure for `Cc1cc(C)c(S(=O)(=O)N[C@@H](CNC(=O)C2=NOC(CCCC(=O)Nc3ncc[nH]3)C2)C(=O)O)c(C)c1` (stereo partly specified) [3-({5-[3-(1H-Imidazol-2-ylcarbamoyl)-propyl]-4,5-dihydro-isoxazole-3-carbonyl}-amino)-2-(2,4,6-trimethyl-benzenesulfonylamino)-propionic acid]: greater than 100 µM.
On to `Cc1cc(C)c(S(=O)(=O)N[C@@H](CNC(=O)C2=NOC(CCCc3cnc(N)[nH]3)C2)C(=O)O)c(C)c1` (stereo partly specified) [3-({5-[3-(2-Amino-1H-imidazol-4-yl)-propyl]-4,5-dihydro-isoxazole-3-carbonyl}-amino)-2-(2,4,6-trimethyl-benzenesulfonylamino)-propionic acid], for which the values for the IC50 in assay [1] and in assay [2] were 0.18 µM and 0.28 µM, respectively.
Molecule `Cc1cc(C)c(S(=O)(=O)N[C@@H](CNC(=O)C2=NOC(CCCc3cccc(N)n3)C2)C(=O)O)c(C)c1` (stereo partly specified) [3-({5-[3-(6-Amino-pyridin-2-yl)-propyl]-4,5-dihydro-isoxazole-3-carbonyl}-amino)-2-(2,4,6-trimethyl-benzenesulfonylamino)-propionic acid] yielded an IC50 in assay [2] of 78 µM. This counts as double-digit micromolar.
Turning to `Cc1cc(C)c(S(=O)(=O)N[C@@H](CNC(=O)C2=NOC(CCCCNc3ncc[nH]3)C2)C(=O)O)c(C)c1` (stereo partly specified) [3-({5-[4-(1H-Imidazol-2-ylamino)-butyl]-4,5-dihydro-isoxazole-3-carbonyl}-amino)-2-(2,4,6-trimethyl-benzenesulfonylamino)-propionic acid], the IC50 in assay [2] stood at 0.85 µM.
As to `O=C(NC[C@H](NS(=O)(=O)c1cccc2ccccc12)C(=O)O)C1=NOC(CCCCNc2ncc[nH]2)C1` (stereo partly specified) [3-({5-[4-(1H-Imidazol-2-ylamino)-butyl]-4,5-dihydro-isoxazole-3-carbonyl}-amino)-2-(naphthalene-1-sulfonylamino)-propionic acid], the values for the IC50 in assay [1] and in assay [2] were 0.57 µM and 7.8 µM, respectively.
As for `Cc1cc(C)c(S(=O)(=O)N[C@@H](CNC(=O)C2=NOC(CCCCNC3=NCCN3)C2)C(=O)O)c(C)c1` (stereo partly specified) [3-({5-[4-(4,5-Dihydro-1H-imidazol-2-ylamino)-butyl]-4,5-dihydro-isoxazole-3-carbonyl}-amino)-2-(2,4,6-trimethyl-benzenesulfonylamino)-propionic acid], the IC50 in assay [1] is 0.6 µM; in assay [2], 0.69 µM.
In the same order, the values of `Cc1cc(C)c(S(=O)(=O)N[C@@H](CNC(=O)C2=NOC(CCCCNc3nccc4ccccc34)C2)C(=O)O)c(C)c1` (stereo partly specified) [3-({5-[4-(Isoquinolin-1-ylamino)-butyl]-4,5-dihydro-isoxazole-3-carbonyl}-amino)-2-(2,4,6-trimethyl-benzenesulfonylamino)-propionic acid] are 6.5 µM and 78 µM.
For the molecule `Cc1cc(C)c(S(=O)(=O)N[C@@H](CNC(=O)C2=NOC(CCCCNc3cc4ccccc4cn3)C2)C(=O)O)c(C)c1` (stereo partly specified) [3-({5-[4-(Isoquinolin-3-ylamino)-butyl]-4,5-dihydro-isoxazole-3-carbonyl}-amino)-2-(2,4,6-trimethyl-benzenesulfonylamino)-propionic acid], the IC50 in assay [1] came out at 7.7 µM; in assay [2], 11 µM.
For the molecule `Cc1cc(C)c(S(=O)(=O)N[C@@H](CNC(=O)C2=NOC(CCCCNc3ccccn3)C2)C(=O)O)c(C)c1` (stereo partly specified) [3-({5-[4-(Pyridin-2-ylamino)-butyl]-4,5-dihydro-isoxazole-3-carbonyl}-amino)-2-(2,4,6-trimethyl-benzenesulfonylamino)-propionic acid], the IC50 in assay [1] was 6.5 µM; in assay [2] it was 16 µM.
As for `Cc1cc(C)c(S(=O)(=O)N[C@@H](CNC(=O)C2=NOC(CCNC(=O)Nc3ncc[nH]3)C2)C(=O)O)c(C)c1` (stereo partly specified) [3-[(5-{2-[3-(1H-Imidazol-2-yl)-ureido]-ethyl}-4,5-dihydro-isoxazole-3-carbonyl)-amino]-2-(2,4,6-trimethyl-benzenesulfonylamino)-propionic acid], the IC50 in assay [1] turned out to be 32 µM; in assay [2], 120 µM.
In turn, `Cc1cc(C)c(S(=O)(=O)N[C@@H](CNC(=O)C2=NOC(CCCCNC(=N)N)C2)C(=O)O)c(C)c1` (stereo partly drawn) [3-{5-[4-amino(imino)methylaminobutyl]-4,5-dihydro-3-isoxazolylcarboxamido}-2-mesitylsulfonamido-(2S)-propanoic acid] came in with an IC50 in assay [2] of 0.16 µM.

The values above are taken from BindingDB's records for doi:10.1021/jm9900321 (Dupont Pharmaceuticals, 2000).
